Measured values from ChEMBL document CHEMBL1128283, “Novel modified carboxy terminal fragments of neuropeptide Y with high affinity for Y2-type receptors and potent functional antagonism at a Y1-type receptor” (J Med Chem, 1995).

Tests used:
HEL [1] = assay: (§1) Inhibition of NPY1-induced ([Ca2+]) release in HEL cell was determined at 100 nM; format: functional, Homo sapiens; design: scale not given: the % may be the effect or the level left
Outline: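 HEL cells loaded with fura-2 and kept in suspension; calcium read as the 340/380 nm ratio. Peptide tested at 100 nM, added 30 s before NPY. Agonist activity expressed as percent of the response to 100 nM NPY. Inhibition measured against the 5 nM NPY response.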

[2] = molecular target: T1, Neuropeptide Y receptor type 2 (Rattus norvegicus, UniProt Q9ERC0); assay: 50% displacement of specifically bound [3H]NPY2 from rat brain membranes.; format: cell membranes, Membrane
T1 sequence (Q9ERC0 whole entry): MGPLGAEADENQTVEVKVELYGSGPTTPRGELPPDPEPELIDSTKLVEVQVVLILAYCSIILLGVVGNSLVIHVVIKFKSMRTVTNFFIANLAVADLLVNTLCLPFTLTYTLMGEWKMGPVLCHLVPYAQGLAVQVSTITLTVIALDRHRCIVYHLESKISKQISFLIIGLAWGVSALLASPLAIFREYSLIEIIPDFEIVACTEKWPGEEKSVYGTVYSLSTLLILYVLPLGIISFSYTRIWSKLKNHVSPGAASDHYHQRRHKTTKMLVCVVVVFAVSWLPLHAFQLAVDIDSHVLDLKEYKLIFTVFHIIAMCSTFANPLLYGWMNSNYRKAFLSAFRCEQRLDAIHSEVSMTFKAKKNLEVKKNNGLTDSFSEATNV

HEL [3] = assay: Inhibition of NPY-induced ([Ca2+]) release in HEL cell was determined; format: functional, cell-based; settings: Homo sapiens
HEL [4] = assay: as §1; format: functional; settings: Homo sapiens, read-out: ED50 (the source's name)

Row | IC50 [2] | Substance | Activity (HEL [1]) | also measured
1 | 12 nM | H-HYINLIYRLRY-NH2 | 100% | 
2 |  | H-INLIYRLRY-NH2 [listing 1 of 2 here] | 33% | 
3 | 37 nM | H-INLIYRLRY-NH2 [listing 2 of 2 here] |  | 
4 | 174 nM | H-INPIYRLRY-NH2 |  | IC50 (HEL [3]): 9 nM
5 | 2950 nM | H-IYRLRY-NH2 |  | 
6 | 400 nM | H-LIYRLRY-NH2 |  | 
7 | 310 nM | H-NLIYRLRY-NH2 |  | 
8 |  | H-RHYINLITRQRY-NH2 [listing 1 of 2 here] | 0% | 
9 | 1300 nM | H-RHYINLITRQRY-NH2 [listing 2 of 2 here] |  | 
10 | 12 nM | H-RHYINLIYRLRY-NH2 | 100% | 
11 | > 100000 nM | H-TRQRY-NH2 |  | 
12 | 2100 nM | H-YINLITRLY-NH2 | 0% | 
13 | 30000 nM | H-YINLITRQRY-NH2 | 0% | 
14 | 8 nM | H-YINLIYRLRY-NH2 |  | EC50 (HEL [4]): 8.8 nM
15 |  | H-YINPIYRLRY-NH2 [listing 1 of 2 here] |  | IC50 (HEL [3]): 100 nM
16 | 44 nM | H-YINPIYRLRY-NH2 [listing 2 of 2 here] |  | 
